# Data published in ChEMBL document CHEMBL4251664, “Biocompatible Boron-Containing Prodrugs of Belinostat for the Potential Treatment of Solid Tumors” (ACS Med Chem Lett, 2018).
# What was measured:
# HeLa [1] = experiment: Prodrug conversion in human HeLa cells assessed as (E)-3-((3-(3-(N-phenylsulfamoyl)phenyl)acrylamidooxy)methyl)phenylboronic acid level after 1 day by UHPLC-MS/MS analysis; type: ADME, cell-based; conditions: 24 h
# Procedure, shortened: (§1)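 MDA-MB-231 or HeLa cells were incubated with the pinacol boronate prodrug, and culture medium was sampled daily from day 1 to day 6. The prodrug, boronic acid forms and belinostat were separated, identified and quantified by HPLC coupled to an Orbitrap mass spectrometer. Results are in ng/mL as mean ± SEM of triplicate experiments.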
# MDA-MB-231 [2] = experiment: Prodrug conversion in human MDA-MB-231 cells assessed as (E)-3-((3-(3-(N-phenylsulfamoyl)phenyl)acrylamidooxy)methyl)phenylboronic acid level after 6 days by UHPLC-MS/MS analysis; type: ADME, cell-based; conditions: mda-mb-231, 144 h; procedure, shortened: as §1
# HeLa [3] = experiment: Prodrug conversion in human HeLa cells assessed as belinostat level after 1 day by UHPLC-MS/MS analysis; type: ADME, cell-based; conditions: 24 h; procedure, shortened: as §1
# MDA-MB-231 [4] = experiment: Prodrug conversion in human MDA-MB-231 cells assessed as (E)-3-((3-(3-(N-phenylsulfamoyl)phenyl)acrylamidooxy)methyl)phenylboronic acid level after 1 day by UHPLC-MS/MS analysis; type: ADME, cell-based; conditions: mda-mb-231, 24 h; procedure, shortened: as §1
# HeLa [5] = experiment: Prodrug conversion in human HeLa cells assessed as (E)-3-((3-(3-(N-phenylsulfamoyl)phenyl)acrylamidooxy)methyl)phenylboronic acid level after 5 days by UHPLC-MS/MS analysis; type: ADME, cell-based; conditions: 120 h; procedure, shortened: as §1
# HeLa [6] = experiment: Prodrug conversion in human HeLa cells assessed as belinostat level after 6 days by UHPLC-MS/MS analysis; type: ADME, cell-based; conditions: 144 h; procedure, shortened: as §1
# HeLa [7] = experiment: Prodrug conversion in human HeLa cells assessed as (E)-3-((3-(3-(N-phenylsulfamoyl)phenyl)acrylamidooxy)methyl)phenylboronic acid level after 3 days by UHPLC-MS/MS analysis; type: ADME, cell-based; conditions: 72 h; procedure, shortened: as §1
# MDA-MB-231 [8] = experiment: Prodrug conversion in human MDA-MB-231 cells assessed as (E)-3-((3-(3-(N-phenylsulfamoyl)phenyl)acrylamidooxy)methyl)phenylboronic acid level after 3 days by UHPLC-MS/MS analysis; type: ADME, cell-based; conditions: mda-mb-231, 72 h; procedure, shortened: as §1
# MDA-MB-231 [9] = experiment: Prodrug conversion in human MDA-MB-231 cells assessed as (E)-3-((3-(3-(N-phenylsulfamoyl)phenyl)acrylamidooxy)methyl)phenylboronic acid level after 4 days by UHPLC-MS/MS analysis; type: ADME, cell-based; conditions: mda-mb-231, 96 h; procedure, shortened: as §1
# HeLa [10] = experiment: Antiproliferative activity against human HeLa cells after 72 hrs by resazurin dye based fluorescence assay; type: functional, cell-based
# HeLa [11] = experiment: Prodrug conversion in human HeLa cells assessed as (E)-3-((3-(3-(N-phenylsulfamoyl)phenyl)acrylamidooxy)methyl)phenylboronic acid level after 2 days by UHPLC-MS/MS analysis; type: ADME, cell-based; conditions: 48 h; procedure, shortened: as §1
# HeLa [12] = experiment: Prodrug conversion in human HeLa cells assessed as belinostat level after 2 days by UHPLC-MS/MS analysis; type: ADME, cell-based; conditions: 48 h; procedure, shortened: as §1
# MDA-MB-231 [13] = experiment: Prodrug conversion in human MDA-MB-231 cells assessed as (E)-3-((3-(3-(N-phenylsulfamoyl)phenyl)acrylamidooxy)methyl)phenylboronic acid level after 2 days by UHPLC-MS/MS analysis; type: ADME, cell-based; conditions: mda-mb-231, 48 h; procedure, shortened: as §1
# MDA-MB-231 [14] = experiment: Prodrug conversion in human MDA-MB-231 cells assessed as (E)-3-((3-(3-(N-phenylsulfamoyl)phenyl)acrylamidooxy)methyl)phenylboronic acid level after 5 days by UHPLC-MS/MS analysis; type: ADME, cell-based; conditions: mda-mb-231, 120 h; procedure, shortened: as §1
# HeLa [15] = experiment: Prodrug conversion in human HeLa cells assessed as belinostat level after 3 days by UHPLC-MS/MS analysis; type: ADME, cell-based; conditions: 72 h; procedure, shortened: as §1
# MDA-MB-231 [16] = experiment: Antiproliferative activity against human MDA-MB-231 cells after 72 hrs by resazurin dye based fluorescence assay; type: functional, cell-based; conditions: MDA-MB-231, 72 h
# HeLa [17] = experiment: Prodrug conversion in human HeLa cells assessed as belinostat level after 4 days by UHPLC-MS/MS analysis; type: ADME, cell-based; conditions: 96 h; procedure, shortened: as §1
# HeLa [18] = experiment: Prodrug conversion in human HeLa cells assessed as belinostat level after 5 days by UHPLC-MS/MS analysis; type: ADME, cell-based; conditions: 120 h; procedure, shortened: as §1
# MDA-MB-231 [19] = experiment: Prodrug conversion in human MDA-MB-231 cells assessed as belinostat level after 5 days by UHPLC-MS/MS analysis; type: ADME, cell-based; conditions: mda-mb-231, 120 h; procedure, shortened: as §1
# MDA-MB-231 [20] = experiment: Prodrug conversion in human MDA-MB-231 cells assessed as belinostat level after 3 days by UHPLC-MS/MS analysis; type: ADME, cell-based; conditions: mda-mb-231, 72 h; procedure, shortened: as §1
# MDA-MB-231 [21] = experiment: Prodrug conversion in human MDA-MB-231 cells assessed as belinostat level after 4 days by UHPLC-MS/MS analysis; type: ADME, cell-based; conditions: mda-mb-231, 96 h; procedure, shortened: as §1
# HeLa [22] = experiment: Prodrug conversion in human HeLa cells assessed as (E)-3-((3-(3-(N-phenylsulfamoyl)phenyl)acrylamidooxy)methyl)phenylboronic acid level after 4 days by UHPLC-MS/MS analysis; type: ADME, cell-based; conditions: 96 h; procedure, shortened: as §1
# MDA-MB-231 [23] = experiment: Prodrug conversion in human MDA-MB-231 cells assessed as belinostat level after 6 days by UHPLC-MS/MS analysis; type: ADME, cell-based; conditions: mda-mb-231, 144 h; procedure, shortened: as §1
# MDA-MB-231 [24] = experiment: Prodrug conversion in human MDA-MB-231 cells assessed as belinostat level after 1 day by UHPLC-MS/MS analysis; type: ADME, cell-based; conditions: mda-mb-231, 24 h; procedure, shortened: as §1
# MDA-MB-231 [25] = experiment: Prodrug conversion in human MDA-MB-231 cells assessed as belinostat level after 2 days by UHPLC-MS/MS analysis; type: ADME, cell-based; conditions: mda-mb-231, 48 h; procedure, shortened: as §1
# HeLa [26] = experiment: Prodrug conversion in human HeLa cells assessed as (E)-3-((3-(3-(N-phenylsulfamoyl)phenyl)acrylamidooxy)methyl)phenylboronic acid level after 6 days by UHPLC-MS/MS analysis; type: ADME, cell-based; conditions: 144 h; procedure, shortened: as §1
# A549 = experiment: Antiproliferative activity against human A549 cells after 72 hrs by resazurin dye based fluorescence assay; type: functional, cell-based; conditions: A549, 72 h
# [27] = Drug uptake in tumor of ovariectomized nu/nu mouse implanted with human MCF7 cells at 10 mg/kg, sc administered once daily for 22 days measured post last dose by HPLC-MS/MS analysis; type: ADME, organism-based, Neoplasm; conditions: female, read-out: Drug uptake
# Procedure, shortened: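 After 22 days of 10 mg/kg/day subcutaneous dosing in MCF-7 xenograft mice, animals were sacrificed. Tumours were excised, homogenized and extracted, then analysed by HPLC–MS/MS for belinostat and the free boronic acid. Results are expressed as ng/g tissue.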
# MCF7 [28] = experiment: Antitumor activity against human MCF7 cells implanted in ovariectomized nu/nu mouse assessed as tumor volume at 10 mg/kg, sc administered once daily for 22 days measured post last dose (reference value: 869 +/- 173 mm3); type: functional
# MCF-10A = experiment: Cytotoxicity against human MCF10A cells assessed as reduction in cell proliferation at 10 uM after 72 hrs by resazurin dye based fluorescence assay
# MCF7 [29] = experiment: Antitumor activity against human MCF7 cells implanted in ovariectomized nu/nu mouse assessed as tumor volume at 10 mg/kg, sc administered once daily for 22 days measured post last dose relative to control; type: functional
# MCF7 [30] = experiment: Antitumor activity against human MCF7 cells implanted in ovariectomized nu/nu mouse assessed as tumor volume at 10 mg/kg, sc administered once daily for 22 days measured on day 12 during compound dosing (reference value: 869 +/- 173 mm3); type: functional
# Mus musculus = experiment: Toxicity in ovariectomized nu/nu mouse implanted with human MCF7 cells assessed as effect on body weight at 10 mg/kg, sc administered once daily for 22 days; type: organism-based; conditions: in vivo, 528 h
# Procedure, shortened: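 MCF-7 xenograft in mice, dosed 10 mg/kg/day by subcutaneous injection alongside a vehicle group. Treatment ran 22 days. Body weights were compared with the vehicle group, and tumour volume was measured over the same period. At the end, mice were sacrificed and tumours removed.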
# MCF7 [31] = experiment: Antitumor activity against human MCF7 cells implanted in ovariectomized nu/nu mouse assessed as tumor weight at 10 mg/kg, sc administered once daily for 22 days measured post last dose (reference value: 743 +/- 142 mg); type: functional
# MCF7 [32] = experiment: Antiproliferative activity against human MCF7 cells after 72 hrs by resazurin dye based fluorescence assay; type: functional, cell-based; conditions: MCF7, 72 h
# MCF7 [33] = experiment: Antitumor activity against human MCF7 cells implanted in ovariectomized nu/nu mouse assessed as tumor growth inhibition at 10 mg/kg, sc administered once daily for 22 days measured post last dose relative to control; type: functional; conditions: 528 h, read-out: TGI
# [34] = Drug level in human HeLa cells treated with (E)-3-(3-(N-phenylsulfamoyl)phenyl)-N-(4-(4,4,5,5-tetramethyl-1,3,2-dioxaborolan-2-yl)benzyloxy)acrylamide measured after 1 to 6 days by UHPLC-MS/MS analysis; type: ADME, cell-based; procedure, shortened: as §1
# [35] = Drug level in human MDA-MB-231 cells treated with (E)-3-(3-(N-phenylsulfamoyl)phenyl)-N-(4-(4,4,5,5-tetramethyl-1,3,2-dioxaborolan-2-yl)benzyloxy)acrylamide measured after 1 to 6 days by UHPLC-MS/MS analysis; type: ADME, cell-based; procedure, shortened: as §1
smiles,measurement,setting,value
CC1(C)OB(c2cccc(CONC(=O)/C=C/c3cccc(S(=O)(=O)Nc4ccccc4)c3)c2)OC1(C)C,Drug metabolism,HeLa [1],303.2 ng/mL
same,Drug metabolism,MDA-MB-231 [2],155.8 ng/mL
same,Drug metabolism,HeLa [3],Metabolite_Notdetected
same,Drug metabolism,MDA-MB-231 [4],359.1 ng/mL
same,Drug metabolism,HeLa [5],97.2 ng/mL
same,Drug metabolism,HeLa [6],Metabolite_Notdetected
same,Drug metabolism,HeLa [7],147.9 ng/mL
same,Drug metabolism,MDA-MB-231 [8],199 ng/mL
same,Drug metabolism,MDA-MB-231 [9],198.8 ng/mL
same,IC50,HeLa [10],8320 nM
same,Drug metabolism,HeLa [11],188.6 ng/mL
same,Drug metabolism,HeLa [12],Metabolite_Notdetected
same,Drug metabolism,MDA-MB-231 [13],262.9 ng/mL
same,Drug metabolism,MDA-MB-231 [14],168.5 ng/mL
same,Drug metabolism,HeLa [15],Metabolite_Notdetected
same,IC50,MDA-MB-231 [16],2030 nM
same,Drug metabolism,HeLa [17],Metabolite_Notdetected
same,Drug metabolism,HeLa [18],Metabolite_Notdetected
same,Drug metabolism,MDA-MB-231 [19],Metabolite_Notdetected
same,Drug metabolism,MDA-MB-231 [20],Metabolite_Notdetected
same,Drug metabolism,MDA-MB-231 [21],Metabolite_Notdetected
same,Drug metabolism,HeLa [22],134.7 ng/mL
same,Drug metabolism,MDA-MB-231 [23],Metabolite_Notdetected
same,Drug metabolism,MDA-MB-231 [24],Metabolite_Notdetected
same,Drug metabolism,MDA-MB-231 [25],Metabolite_Notdetected
same,Drug metabolism,HeLa [26],66.6 ng/mL
same,IC50,A549,3600 nM
O=C(/C=C/c1cccc(S(=O)(=O)Nc2ccccc2)c1)NO [BELINOSTAT],concentration at 528 h,[27],23.4 ng/g
same,Activity,MCF7 [28],194 mm3
same,Activity,MCF-10A,Non-Toxic
same,IC50,HeLa [10],87 nM
same,T/C,MCF7 [29],22.3%
same,Activity,MCF7 [30],167 mm3
same,IC50,MDA-MB-231 [16],62 nM
same,Activity,Mus musculus,Non-Toxic
same,Activity,MCF7 [31],167 mg
same,IC50,MCF7 [32],96 nM
same,inhibition in vivo at 10 mg/kg,MCF7 [33],77.7%
same,IC50,A549,77 nM
O=C(/C=C/c1cccc(S(=O)(=O)Nc2ccccc2)c1)NOCc1cccc(B(O)O)c1,IC50,HeLa [10],12900 nM
same,IC50,MDA-MB-231 [16],2200 nM
same,IC50,A549,6580 nM
O=C(/C=C/c1cccc(S(=O)(=O)Nc2ccccc2)c1)NOCc1ccc(B(O)O)cc1,Drug metabolism,[34],Metabolite_Detected
same,Drug metabolism,[35],Metabolite_Detected
